Holding throughout (assay type): cell-based
Series [1] deals with Raji. The series is described as follows: Inhibition of 12-O-tetradecanoylphorbol-13-acetate induced EBV-early antigen activation in human Raji cells assessed as EA activation at 10 molar ratio relative to TPA. Details: scale not given: the % may be the effect or the level left. Particulars: human gammaherpesvirus 4. In a few lines: (§1)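 Raji cells stimulated with TPA at 20 ng/ml (32 pM/ml) in the presence of test compound at 10, 100, 500 or 1000 mol ratio to TPA. EBV early antigen activation is reported as a percentage of the TPA-only positive control (100%).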

Series [2] in a line: Cytotoxicity against human Raji cells assessed as cell viability at 100 molar ratio. Particulars: read-out: Activity. In outline: (§2)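 Raji cell viability was recorded in the same TPA-induced EBV-EA assay (TPA 20 ng/ml, 32 pM/ml), with compound at 10, 100, 500 or 1000 mol ratio to TPA. Viability is reported as a percentage.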
Series [3] concerns Raji. The series can be described thus: Inhibition of 12-O-tetradecanoylphorbol-13-acetate induced EBV-early antigen activation in human Raji cells assessed as EA activation at 1000 molar ratio relative to TPA. Set-up: scale not given: the % may be the effect or the level left. Particulars: human gammaherpesvirus 4. In outline:
as §1

The test system of series [4] is Raji. The series can be described thus: Inhibition of 12-O-tetradecanoylphorbol-13-acetate induced EBV-early antigen activation in human Raji cells assessed as EA activation at 500 molar ratio relative to TPA. Details: scale not given: the % may be the effect or the level left. Particulars: human gammaherpesvirus 4. In a few lines: as §1
The nature of series [5]: Cytotoxicity against human Raji cells assessed as cell viability at 10 molar ratio. Particulars: read-out: Activity. In outline: as §2
Series [6] in a line: Cytotoxicity against human Raji cells assessed as cell viability at 1000 molar ratio. Particulars: read-out: Activity. In a few lines: as §2
The nature of series [7]: Cytotoxicity against human Raji cells assessed as cell viability at 500 molar ratio. Particulars: read-out: Activity. In a few lines: as §2
In series [8] the test system is Raji. The series can be described thus: Inhibition of 12-O-tetradecanoylphorbol-13-acetate induced EBV-early antigen activation in human Raji cells assessed as EA activation at 100 molar ratio relative to TPA. Particulars: human gammaherpesvirus 4. Details: scale not given: the % may be the effect or the level left. In outline:
as §1

On to `CC(=O)O[C@H]1C[C@@H](C)[C@@]23C[C@@H](C[C@H](OC(=O)/C=C/c4ccccc4)[C@]2(C)[C@H]1OC(C)=O)C(C)(C)O3`, for which the Activity was 100% in the series on Raji [1], 25.6% in the series on Raji [3], 63.1% in the series on Raji [4] and 89.4% in the series on Raji [8]. Further, the viability at 100 molar ratio in series [2] was > 80%. For the same molecule, the viability at 10 molar ratio in series [5] was > 80%. In addition, the viability at 1000 molar ratio in series [6] was 70%. Also, the viability at 500 molar ratio in series [7] was > 80%.

On to `CC(=O)O[C@H]1CC[C@@H](C)[C@]23OC(C)(C)[C@H](C[C@H](OC(=O)c4ccccc4)[C@]12C)[C@H]3OC(C)=O`, for which the Activity in the series with Raji [1] worked out at 100%; with Raji [3] it was 26.2%; in the series on Raji [4], 47.9%; with Raji [8] it was 92.1%. The viability at 100 molar ratio in series [2] was > 80%. Further, the viability at 10 molar ratio in series [5] was > 80%. Besides, the viability at 1000 molar ratio in series [6] is 70%. The viability at 500 molar ratio in series [7] is > 80%.

Consider `CC(=O)O[C@H]1C[C@@H](C)[C@]23OC(C)(C)[C@H](C[C@H](OC(=O)c4ccccc4)[C@]2(C)[C@H]1OC(C)=O)[C@H]3OC(C)=O`, for which the Activity is 100% with Raji [1], 34.2% in the series with Raji [3], 65.9% in the series on Raji [4] and 92.9% in the series with Raji [8]. Also, in series [2], the viability at 100 molar ratio is > 80%. The viability at 10 molar ratio in series [5] is > 80%. For the same molecule, in series [6], the viability at 1000 molar ratio came to 70%. Also, the viability at 500 molar ratio in series [7] was > 80%.

Regarding `CC(=O)O[C@H]1CC[C@@H](C)[C@]23OC(C)(C)[C@H](C[C@H](OC(=O)c4ccccc4)[C@]12C)[C@H]3OC(=O)c1ccccc1`, the Activity with Raji [1] amounted to 100%; with Raji [3], 53.6%; with Raji [4], 84.6%; in the series on Raji [8] it was 100%. Also, the viability at 100 molar ratio in series [2] is > 80%. In addition, the viability at 10 molar ratio in series [5] was > 80%. Besides, in series [6], the viability at 1000 molar ratio turned out to be 70%. Moreover, in series [7], the viability at 500 molar ratio was > 80%.

For the molecule `CC(=O)O[C@@H]1[C@@H]2[C@@H](OC(C)=O)[C@]3(OC2(C)C)[C@H](C)CC[C@H](OC(C)=O)[C@@]3(C)[C@H]1OC(=O)c1ccccc1`, the Activity was 100% in the series on Raji [1], 15.3% in the series with Raji [3], 52.8% with Raji [4] and 90.6% in the series with Raji [8]. Further, the viability at 100 molar ratio in series [2] was > 80%. Further, the viability at 10 molar ratio in series [5] was > 80%. The viability at 1000 molar ratio in series [6] was 70%. In addition, in series [7], the viability at 500 molar ratio is > 80%.

As for `CC(=O)O[C@@H]1[C@H]2[C@@H](O)[C@@H](OC(=O)c3ccccc3)[C@]3(C)[C@@H](OC(=O)c4ccccc4)CC[C@@H](C)[C@@]13OC2(C)C`, the Activity turned out to be 100% in the series on Raji [1], 0% in the series on Raji [3], 39.3% in the series on Raji [4] and 81.1% in the series with Raji [8]. Also, the viability at 100 molar ratio in series [2] was > 80%. In series [5], the viability at 10 molar ratio is > 80%. In addition, the viability at 1000 molar ratio in series [6] was determined as 60%. For the same molecule, the viability at 500 molar ratio in series [7] is > 80%.

Take `CC(=O)O[C@H]1C[C@@H](C)[C@@]23C[C@@H](C[C@H](OC(=O)/C=C/c4ccccc4)[C@]2(C)[C@H]1O)C(C)(C)O3`: the Activity is 100% in the series with Raji [1], 0% in the series on Raji [3], 41.6% in the series with Raji [4] and 86.4% with Raji [8]. Further, the viability at 100 molar ratio in series [2] was > 80%. For the same molecule, in series [5], the viability at 10 molar ratio is > 80%. Moreover, the viability at 1000 molar ratio in series [6] came out at 70%. Moreover, the viability at 500 molar ratio in series [7] was > 80%.

(Values after ChEMBL document CHEMBL1148162, “Structures of sesquiterpene polyol esters from Celastrus stephanotiifolius with potential tumor-promotion inhibitor activity” (J Nat Prod, 1993).)
